Laboratory results from ChEMBL document CHEMBL1799947, “Synthesis, transport and antiviral activity of Ala-Ser and Val-Ser prodrugs of cidofovir” (Bioorg Med Chem Lett, 2011).
The source made the active and inactive calls. No cut-off for these calls is given here.

Assays:
[1] = Cytotoxicity against human KB cells after 48 hrs by crystal violet staining technique; format: cell-based
Plasma [2] = test: Prodrug conversion in fasted Albino Sprague-Dawley rat assessed as increase of cidofovir species level in plasma at 10 mg/kg into gastrointestinal tract relative to cidofovir or cyclic cidofovir; format: ADME, organism-based; set-up: dose 10 mg/kg; details: in vivo, other
Method in brief: (§1)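 Rats received 3 mg of drug (about 10 mg/kg) by direct injection into the gastrointestinal tract. Plasma was sampled over a 4 h time course. Read-out was dose-corrected total cidofovir species in plasma.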

Human betaherpesvirus 5 = test: Antiviral activity against Human cytomegalovirus Towne infected in HFF cells assessed as reduction in plaque formation after 10 days; format: functional, organism-based; details: Human betaherpesvirus 5, Towne, 240 h
Method in brief: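 HCMV plaque reduction assay incubated 10 days, with ganciclovir as the positive control.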

Plasma [3] = test: Drug uptake in fasted Albino Sprague-Dawley rat plasma at 10 mg/kg administered into gastrointestinal tract measured up to 4 hrs; format: ADME, organism-based; set-up: dose 10 mg/kg; details: in vivo, other; method in brief: as §1
[4] = Antiviral activity against Cowpox virus Brighton infected in HFF cells assessed as reduction in plaque formation after 3 days; format: functional, cell-based, Cowpox virus (Brighton Red); details: 72 h
Vaccinia virus [5] = test: Antiviral activity against Vaccinia virus Copenhagen infected in HFF cells assessed as reduction in plaque formation after 3 days; format: functional, organism-based; details: Orthopoxvirus vaccinia, 72 h
[6] = (§2) Cytotoxicity against HFF cells; format: cell-based; details: human, HFF cells
HFF = test: as §2; format: cell-based; details: human, hff
Plasma [7] = test: Prodrug conversion in CFW Swiss-Webster mouse plasma assessed as cidofovir monoethyl ester formation at 10 mg/kg administered through oral gavage; format: ADME, organism-based; set-up: dose 10 mg/kg, route oral; details: in vivo
Vaccinia virus [8] = test: Antiviral activity against Vaccinia virus Copenhagen infected in HFF cells assessed as reduction in plaque formation up to 100 uM after 3 days; format: functional, organism-based; details: Orthopoxvirus vaccinia

Structure (SMILES)	CC50 at 48 h [1]	IC50 (Human betaherpesvirus 5)	Drug uptake (Plasma [3])	IC50 [4]	IC50 (Vaccinia virus [5])	other results
CC(C)OC(=O)[C@H](COP(=O)(O)CO[C@H](CO)Cn1ccc(N)nc1=O)NC(=O)[C@H](N)C(C)C (mixture of isomers)	> 100 µM	1.3 µM	Active	> 100 µM	> 100 µM	fold change (FC) (Plasma [2]): 15
Nc1ncnc2c1ncn2[C@@H]1O[C@H](CO)[C@@H](O)[C@@H]1O [VIDARABINE]	–	–	–	–	2 µM	–
CC(C)OC(=O)[C@H](COP(=O)(O)CO[C@H](CO)Cn1ccc(N)nc1=O)NC(=O)[C@@H](N)C(C)C	> 100 µM	0.32 µM	–	> 100 µM	> 100 µM	–
CC(C)OC(=O)[C@H](COP1(=O)CO[C@@H](Cn2ccc(N)nc2=O)CO1)NC(=O)[C@H](N)C(C)C (some centres undefined)	–	–	Active	–	–	–
COC(=O)[C@H](COP1(=O)CO[C@@H](Cn2ccc(N)nc2=O)CO1)NC(=O)[C@@H](N)C(C)C (some centres undefined)	> 100 µM	0.3 µM	–	> 30 µM	100 µM	CC50 [6]: > 100 µM
Nc1ccn(C[C@H]2COP(=O)(O)CO2)c(=O)n1 [CYCLIC CIDOFOVIR]	> 100 µM	0.25 µM	Active	30 µM	40 µM	CC50 (HFF): 100 µM
CCOP(=O)(CO[C@H](CO)Cn1ccc(N)nc1=O)OC[C@H](NC(=O)[C@@H](N)C(C)C)C(=O)OC (some centres undefined)	–	–	Not Active	–	–	Activity (Plasma [7]): Active
CCOP(=O)(CO[C@H](CO)Cn1ccc(N)nc1=O)OC[C@H](NC(=O)[C@H](C)N)C(=O)OC (some centres undefined)	–	–	Active	–	–	Activity (Plasma [7]): Active
CCOP(=O)(O)CO[C@H](CO)Cn1ccc(N)nc1=O	–	–	–	–	–	Activity (Vaccinia virus [8]): inactive
Nc1ccn(C[C@@H](CO)OCP(=O)(O)O)c(=O)n1.O.O [CIDOFOVIR]	> 100 µM	0.11 µM	Active	30 µM	20 µM	CC50 [6]: > 100 µM
